Experimental data reported in ChEMBL document CHEMBL1122379, “Design of anticandidal agents: synthesis and biological properties of analogues of polyoxin L” (J Med Chem, 1983).

What was measured:
Candida albicans [1] = assay: Minimum effective concentration is the lowest concentration at which some (5%) morphologically abnormal cells were observed under microscopic examination.; assay type: functional; conditions: read-out: MEC
Procedure, shortened: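 C. albicans H-317 (clinical isolate) grown at 37 °C in yeast nitrogen base with 0.5% isoleucine and 5.0% glucose, harvested at early log phase, washed. Twofold serial dilutions in yeast nitrogen base, 1×10^6 cells/mL per well, 48 h at 37 °C in humid chamber with slight agitation; wells examined microscopically for lowest concentration giving ~5% abnormal cells.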

Candida albicans [2] = assay: (§1) Concentration at which 50% of the cells incubated, were not able to form colonies when replated.; assay type: functional
Procedure, shortened: (§2)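 C. albicans H-317 grown at 37 °C with stirring in yeast nitrogen base with 0.5% isoleucine and 5.0% glucose, harvested at early log phase. Cells were exposed at 1×10^6 cells/mL to twofold serial drug dilutions and incubated 48 h at 37 °C in a humid chamber. Wells were plated on potato dextrose agar for 2 days at 37 °C. Viability was taken as colonies versus hemocytometer counts.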

[3] = target: Chitin synthase 1 (Candida albicans) (UniProt P23316); assay: Inhibitory activity against chitin synthetase from Candida albicans H-317; assay type: functional
Chain of Chitin synthase 1 (Candida albicans) (P23316 whole entry, looked up): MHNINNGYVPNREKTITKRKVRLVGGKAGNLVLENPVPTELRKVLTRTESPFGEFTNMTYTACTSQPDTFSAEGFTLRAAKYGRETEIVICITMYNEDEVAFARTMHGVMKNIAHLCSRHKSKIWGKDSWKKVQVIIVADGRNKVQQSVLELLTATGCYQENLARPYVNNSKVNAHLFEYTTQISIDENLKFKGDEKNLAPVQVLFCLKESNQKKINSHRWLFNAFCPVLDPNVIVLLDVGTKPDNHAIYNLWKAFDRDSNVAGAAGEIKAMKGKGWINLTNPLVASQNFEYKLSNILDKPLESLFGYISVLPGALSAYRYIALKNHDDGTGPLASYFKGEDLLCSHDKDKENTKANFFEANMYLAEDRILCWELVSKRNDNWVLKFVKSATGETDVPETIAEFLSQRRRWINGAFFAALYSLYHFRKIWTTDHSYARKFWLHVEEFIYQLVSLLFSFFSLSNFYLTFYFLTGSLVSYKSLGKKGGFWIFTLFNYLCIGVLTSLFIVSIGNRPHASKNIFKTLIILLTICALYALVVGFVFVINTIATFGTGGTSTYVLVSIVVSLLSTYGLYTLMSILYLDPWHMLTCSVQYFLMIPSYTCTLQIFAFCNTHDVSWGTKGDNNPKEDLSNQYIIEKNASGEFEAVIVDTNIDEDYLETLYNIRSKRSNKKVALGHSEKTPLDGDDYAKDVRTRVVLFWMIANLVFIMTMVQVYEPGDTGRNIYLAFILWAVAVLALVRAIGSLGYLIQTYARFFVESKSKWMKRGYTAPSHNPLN
Procedure, shortened: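 Mixed membrane fraction of C. albicans H-317 (5.17 mg protein/mL stock), trypsin-activated 10 min at 37 °C with ATP in imidazole buffer pH 6.5; trypsin inhibitor, GlcNAc and UDP-[14C]GlcNAc then added with inhibitor at 10^-3 to 10^-6 M. Aliquots taken at 5–60 min, acid/ethanol-precipitated chitin filtered and scintillation-counted; ID50 = concentration giving half of initial velocity from dose-response curves.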

Candida albicans [4] = assay: as §1; assay type: ADME, organism-based; conditions: read-out: Viability; procedure, shortened: as §2

Row | Compound | ID50 [3] | minimal effective concentration (Candida albicans [1]) | Viability (Candida albicans [2]) | LC50 (Candida albicans [4])
1 | NC(Cc1ccc(Oc2ccc(O)cc2)cc1)C(=O)NC(C(=O)O)[C@H]1O[C@@H](n2ccc(=O)[nH]c2=O)[C@H](O)[C@@H]1O (some centres undefined) | 16 µM | 2000 µM | 4 mM | –
2 | NC(=O)OCC(O)C(O)C(N)C(=O)NC(C(=O)O)[C@H]1O[C@@H](n2cc(C(=O)O)c(=O)[nH]c2=O)[C@H](O)[C@@H]1O (some centres undefined) | 1.8 µM | 2 µM | 1 mM | –
3 | NC(=O)NCCCC(N)C(=O)N[C@@H](C(=O)O)[C@H]1O[C@@H](n2ccc(=O)[nH]c2=O)[C@H](O)[C@@H]1O (some centres undefined) | 68 µM | 500 µM | >8 mM | –
4 | NC(C(=O)O)[C@H]1O[C@@H](n2ccc(=O)[nH]c2=O)[C@H](O)[C@@H]1O (some centres undefined) | > 100 µM | 8000 µM | >8 mM | –
5 | NC(Cc1ccc(O)cc1)C(=O)NC(C(=O)O)[C@H]1O[C@@H](n2ccc(=O)[nH]c2=O)[C@H](O)[C@@H]1O (some centres undefined) | 4.9 µM | 8000 µM | – | > 8000 µM

The next lines start with results.

Row | ID50 [3] | Compound | minimal effective concentration (Candida albicans [1]) | Viability (Candida albicans [2]) | LC50 (Candida albicans [4])
6 | 14 µM | CCCCC(N)C(=O)NC(C(=O)O)[C@H]1O[C@@H](n2ccc(=O)[nH]c2=O)[C@H](O)[C@@H]1O (some centres undefined) | 170 µM | 4 mM | –
7 | 1.7 µM | N[C@@H](Cc1c[nH]c2ccccc12)C(=O)NC(C(=O)O)[C@H]1O[C@@H](n2ccc(=O)[nH]c2=O)[C@H](O)[C@@H]1O (some centres undefined) | 130 µM | >8 mM | –
8 | 3.8 µM | NC(CCc1ccccc1)C(=O)NC(C(=O)O)[C@H]1O[C@@H](n2ccc(=O)[nH]c2=O)[C@H](O)[C@@H]1O (some centres undefined) | 60 µM | >8 mM | –
